Assay results taken from PMC6349498 (Drug testing and analysis, 2018).
Where two headings read alike, the source gives them in different places.

Experiments:
[1] = OT stability in human serum; assay type: in vitro ADME; conditions: added to human serum; 4°C or room temperature (23°C); up to 24 hours; LCMS
In short: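 OT and OT-d5 were added to human serum and held at room temperature (~23°C) or 4°C for 24 h. Levels were compared with pre-incubation values. Serum (500 µL) was spiked with OT-d5, acidified with 4% phosphoric acid, then C18 SPE-purified. Quantitation was by HRAM orbitrap LCMS in positive heated ESI targeted SIM mode.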

[2] = OT stability in water; assay type: physicochemical; conditions: spiked 9.9, 24.8, 154 and 385 ng/mL in water; 10°C; up to 5 days; LCMS
In short: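 Water was spiked with OT and OT-d5 at final 9.9, 24.8, 154 and 385 ng/mL and held at 10°C for variable times, matching the urine spikes. OT and OT-d5 levels were quantitated by HRAM orbitrap LCMS (positive heated ESI, targeted SIM). Means and standard deviation were reported.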

[3] = OT stability in human urine; assay type: in vitro ADME; conditions: human urine spiked 9.9-385 ng/mL; 10°C; up to 5 days; LCMS
[4] = assay type: in vivo, human
In short: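 Healthy male and post-menopausal female volunteers self-dosed intranasally. Male: 100 IU (10 IU/puff, 5 puffs per nostril, alternating), then 20 IU (1 puff per nostril) after one-week washout. Female: 100 IU (50 IU/puff) compounded metered spray. Serum (male), urine and saliva were sampled baseline to 120–240 min and frozen at −80°C. Samples were C18 SPE-extracted with OT-d5 internal standard and analysed by orbitrap targeted SIM (m/z 562.25503); urine was creatinine-adjusted.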

[5] = plasma from men and non-pregnant women; 60 minute incubation at 37°C; cited from earlier work
[6] = healthy volunteer, n=1, 100 IU intranasal (OxyLuv), saliva
[7] = male, human, serum, inhaled or intranasal, 100 IU

Row | time after the peak at which levels decreased to below detection limits ([4]; 2 volunteers, 20 IU or 100 IU intranasal, serum, urine, saliva, summary) [h] | time of peak levels in serum, urine and saliva after each dose ([4]; 2 volunteers, 20 IU or 100 IU intranasal, summary over matrices) [min] | time of elimination of saliva OT to levels below LLOD ([4]; after intranasal OT, saliva, LLOD 10 pg/mL) [h] | time of peak saliva OT level ([4]; healthy volunteer, n=1, 20 IU intranasal (OxyLuv), saliva) [min] | peak saliva OT level [4, 6] | time of peak saliva OT level [4, 6] [min] | time of decrease of serum OT to baseline ([4]; healthy volunteer, n=1, 100 IU intranasal (OxyLuv), serum) [min] | time of peak urine OT excretion ([4]; healthy volunteer, n=1, 100 IU intranasal (OxyLuv), urine) [min] | Cmax [4, 7] [ng/mL] | Tmax [4, 7] [min] | Compound | change in level compared to pre-incubation level [1] [%] | stability in water [2] | stability in urine after the initial drop [3] | OT degradation in plasma [5]
1 | – | – | – | – | – | – | – | – | – | – | OT-leucyl-d3-glycinamide-d2 [OT-d5] | < 15 | remained stable | stayed at those low levels | –
2 | 1 to 2 | 15 to 30 | 2 to 3 | 15 | 392,000 pg/mL | 15 | ≤ 60 | 30 | 0.08 | 15 | CC[C@H](C)[C@@H]1NC(=O)[C@H](Cc2ccc(O)cc2)NC(=O)[C@@H](N)CSSC[C@@H](C(=O)N2CCC[C@H]2C(=O)N[C@@H](CC(C)C)C(=O)NCC(N)=O)NC(=O)[C@H](CC(N)=O)NC(=O)[C@H](CCC(N)=O)NC1=O [OT, Oxytocin] | < 15 | remained stable | stayed at those low levels | little or no OT degradation
